Experimental data: ChEMBL document CHEMBL4619736, “Direct modifications of the cyclic peptide Polymyxin B leading to analogues with enhanced in vitro antibacterial activity” (Bioorg Med Chem Lett, 2020)
In brackets after ≈: the same amount, converted by molar mass. Numbered stars: 1 amine (or outer) side, 2 acyl side, 3 side chain; on linkers, the order of the positions; unused ones are H or OH. Bridge positions count the residues as written; N and C are the ends. Square brackets hold non-standard residues; d marks the D form. Peptide text beside a SMILES is read from it. * marks the point of attachment. X2 = O=C([C@@H](Cc1ccc(-c2ccncc2)cc1)N[*:1])[*:2]; GABA(3R-Bn) = O=C(C[C@H](CN[*:1])Cc1ccccc1)[*:2]; X1 = CC[C@H](C)CCCCC(=O)*; Dab = NCC[C@H](N)C(=O)O; Dap = NC[C@H](N)C(=O)O

Columns and labels:
Escherichia coli [1] = assay: Antibacterial activity against Escherichia coli ATCC 25922 by CLSI based broth microdilution method; assay type: functional
In short: (§1)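 Broth microdilution MIC per CLSI guidelines (M07-A9) in cation-adjusted Mueller-Hinton broth; panel of Gram-negative strains including clinical isolates with reduced polymyxin B susceptibility.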

Escherichia coli [2] = assay: Antibacterial activity against Escherichia coli IHMA 940398 by CLSI based broth microdilution method; assay type: functional; in short: as §1
Klebsiella pneumoniae [3] = assay: Antibacterial activity against Klebsiella pneumoniae ATCC 4352 by CLSI based broth microdilution method; assay type: functional; in short: as §1
Pseudomonas aeruginosa [4] = assay: Antibacterial activity against Pseudomonas aeruginosa ATCC 27853 by CLSI based broth microdilution method; assay type: functional; in short: as §1
Pseudomonas aeruginosa [5] = assay: Antibacterial activity against Pseudomonas aeruginosa IHMA 517175 by CLSI based broth microdilution method; assay type: functional; in short: as §1
Acinetobacter baumannii [6] = assay: Antibacterial activity against Acinetobacter baumannii NCTC 13424 by CLSI based broth microdilution method; assay type: functional; in short: as §1
Acinetobacter baumannii [7] = assay: Antibacterial activity against Acinetobacter baumannii IHMA 863866 by CLSI based broth microdilution method; assay type: functional; in short: as §1
[8] = Ratio of test compound IC50 to polymyxin B IC50 for cytotoxicity against human HK2 cells incubated for 24 hrs by resazurin blue dye based assay; assay type: cell-based; conditions: HK-2 cells, read-out: Ratio IC50
In short: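 Confluent monolayers of human proximal tubule epithelial HK-2 cells exposed to compound for 24h at 37°C, 5% CO2; top concentration 1,000 or 3,000 μg/mL, semi-log dilutions, 9 points. Viability read with resazurin blue; log-concentration dose-response fit with bottom constrained to zero gives IC50, expressed relative to polymyxin B IC50 run in the same experiment.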

Klebsiella pneumoniae [9] = assay: Antibacterial activity against Klebsiella pneumoniae IHMA 652780 by CLSI based broth microdilution method; assay type: functional; in short: as §1

Compound	MIC (Escherichia coli [1])	MIC (Escherichia coli [2])	MIC (Klebsiella pneumoniae [3])	MIC (Pseudomonas aeruginosa [4])	MIC (Pseudomonas aeruginosa [5])	MIC (Acinetobacter baumannii [6])	MIC (Acinetobacter baumannii [7])	selectivity ratio at 24 h [8]	MIC (Klebsiella pneumoniae [9])
CC(C)C[C@@H]1NC(=O)[C@@H](Cc2ccccc2)NC(=O)[C@H](CCN)NC(=O)[C@@H](NC(=O)[C@H](CN)NC(=O)[C@@H](NC(=O)C[C@H](CN)Cc2ccccc2)[C@@H](C)O)CCNC(=O)[C@H]([C@@H](C)O)NC(=O)[C@H](CCN)NC(=O)[C@H](CCN)NC1=O ({GABA(3R-Bn)}-T[Dap][Dab][Dab][dF]L[Dab][Dab]T; lactam 3-C)	0.25 mg/L (≈ 0.222 µM)	32 mg/L (≈ 28.5 µM)	0.125 mg/L (≈ 0.111 µM)	0.125 mg/L (≈ 0.111 µM)	8 mg/L (≈ 7.12 µM)	0.125 mg/L (≈ 0.111 µM)	> 64 mg/L	12	
CC[C@H](C)CCCCC(=O)N[C@@H](CCN)C(=O)N[C@H](C(=O)N[C@@H](CCN)C(=O)N[C@H]1CCNC(=O)[C@H]([C@@H](C)O)NC(=O)[C@H](CCN)NC(=O)[C@H](CCN)NC(=O)[C@H](CC(C)C)NC(=O)[C@@H](Cc2ccc(-c3ccccc3)cc2)NC(=O)[C@H](CCN)NC1=O)[C@@H](C)O	1 mg/L (≈ 0.781 µM)	8 mg/L (≈ 6.25 µM)	0.5 mg/L (≈ 0.391 µM)	1 mg/L (≈ 0.781 µM)	2 mg/L (≈ 1.56 µM)	1 mg/L (≈ 0.781 µM)	16 mg/L (≈ 12.5 µM)	0.14	0.5 mg/L (≈ 0.391 µM)
CC(C)C[C@@H]1NC(=O)[C@@H](Cc2ccc(-c3ccccc3)cc2)NC(=O)[C@H](CCN)NC(=O)[C@@H](NC(=O)[C@H](CN)NC(=O)[C@@H](NC(=O)[C@@H]2CNCCN2CC(C)C)[C@@H](C)O)CCNC(=O)[C@H]([C@@H](C)O)NC(=O)[C@H](CCN)NC(=O)[C@H](CCN)NC1=O	0.125 mg/L (≈ 0.105 µM)	8 mg/L (≈ 6.7 µM)	0.25 mg/L (≈ 0.209 µM)	0.5 mg/L (≈ 0.419 µM)	4 mg/L (≈ 3.35 µM)	0.125 mg/L (≈ 0.105 µM)	4 mg/L (≈ 3.35 µM)	2.4	0.5 mg/L (≈ 0.419 µM)
CC[C@H](C)CCCCC(=O)N[C@@H](CCN)C(=O)N[C@H](C(=O)N[C@@H](CCN)C(=O)N[C@H]1CCNC(=O)[C@H]([C@@H](C)O)NC(=O)[C@H](CCN)NC(=O)[C@H](CCN)NC(=O)[C@H](CC(C)C)NC(=O)[C@@H](Cc2ccc(-c3ccncc3)cc2)NC(=O)[C@H](CCN)NC1=O)[C@@H](C)O (X1-[Dab]T[Dab][Dab][Dab][X2]L[Dab][Dab]T; lactam 4-C)	1 mg/L (≈ 0.781 µM)	32 mg/L (≈ 25 µM)	1 mg/L (≈ 0.781 µM)	1 mg/L (≈ 0.781 µM)	32 mg/L (≈ 25 µM)	2 mg/L (≈ 1.56 µM)		0.7	
CC[C@H](C)CCCCC(=O)N[C@@H](CCN)C(=O)N[C@H](C(=O)N[C@@H](CCN)C(=O)N[C@H]1CCNC(=O)[C@H]([C@@H](C)O)NC(=O)[C@H](CCN)NC(=O)[C@H](CCN)NC(=O)[C@H](CC(C)C)NC(=O)[C@@H](Cc2ccccc2)NC(=O)[C@H](CCN)NC1=O)[C@@H](C)O (X1-[Dab]T[Dab][Dab][Dab][dF]L[Dab][Dab]T; lactam 4-C)	0.25 mg/L (≈ 0.208 µM)	16 mg/L (≈ 13.3 µM)	0.125 mg/L (≈ 0.104 µM)	0.5 mg/L (≈ 0.415 µM)	8 mg/L (≈ 6.65 µM)	0.25 mg/L (≈ 0.208 µM)	32 mg/L (≈ 26.6 µM)	1	4 mg/L (≈ 3.32 µM)
CC[C@H](C)CCCCC(=O)N[C@@H](CCN)C(=O)N[C@H](C(=O)N[C@@H](CCN)C(=O)N[C@H]1CCNC(=O)[C@H]([C@@H](C)O)NC(=O)[C@H](CCN)NC(=O)[C@H](CCN)NC(=O)[C@H](CC(C)C)NC(=O)[C@@H](CC2CCCCC2)NC(=O)[C@H](CCN)NC1=O)[C@@H](C)O	0.5 mg/L (≈ 0.413 µM)	8 mg/L (≈ 6.61 µM)	0.5 mg/L (≈ 0.413 µM)	1 mg/L (≈ 0.827 µM)	4 mg/L (≈ 3.31 µM)	0.5 mg/L (≈ 0.413 µM)	32 mg/L (≈ 26.5 µM)		1 mg/L (≈ 0.827 µM)
CC(C)C[C@@H]1NC(=O)[C@@H](CC2CCCCC2)NC(=O)[C@H](CCN)NC(=O)[C@@H](NC(=O)[C@H](CCN)NC(=O)[C@@H](NC(=O)C[C@H](CN)Cc2ccccc2)[C@@H](C)O)CCNC(=O)[C@H]([C@@H](C)O)NC(=O)[C@H](CCN)NC(=O)[C@H](CCN)NC1=O	0.125 mg/L (≈ 0.109 µM)	32 mg/L (≈ 28 µM)		0.25 mg/L (≈ 0.218 µM)	8 mg/L (≈ 6.99 µM)	0.06 mg/L (≈ 0.0524 µM)	64 mg/L (≈ 55.9 µM)	2.4	4 mg/L (≈ 3.5 µM)
CC[C@H](C)CCCCC(=O)N[C@@H](CCN)C(=O)N[C@H](C(=O)N[C@@H](CCN)C(=O)N[C@H]1CCNC(=O)[C@H]([C@@H](C)O)NC(=O)[C@H](CCN)NC(=O)[C@H](CCN)NC(=O)[C@H](CC(C)C)NC(=O)[C@@H](Cc2ccc(Br)cc2)NC(=O)[C@H](CCN)NC1=O)[C@@H](C)O	0.5 mg/L (≈ 0.39 µM)	4 mg/L (≈ 3.12 µM)	0.5 mg/L (≈ 0.39 µM)	0.5 mg/L (≈ 0.39 µM)	2 mg/L (≈ 1.56 µM)	0.5 mg/L (≈ 0.39 µM)	4 mg/L (≈ 3.12 µM)		0.5 mg/L (≈ 0.39 µM)
CC(C)C[C@@H]1NC(=O)[C@@H](CC2CCCCC2)NC(=O)[C@H](CCN)NC(=O)[C@@H](NC(=O)[C@H](CN)NC(=O)[C@@H](NC(=O)C[C@H](CN)Cc2ccccc2)[C@@H](C)O)CCNC(=O)[C@H]([C@@H](C)O)NC(=O)[C@H](CCN)NC(=O)[C@H](CCN)NC1=O	0.25 mg/L (≈ 0.221 µM)	16 mg/L (≈ 14.2 µM)	0.06 mg/L (≈ 0.0531 µM)	0.25 mg/L (≈ 0.221 µM)	4 mg/L (≈ 3.54 µM)	0.125 mg/L (≈ 0.111 µM)	64 mg/L (≈ 56.6 µM)	5.2	4 mg/L (≈ 3.54 µM)
CC(C)C[C@@H]1NC(=O)[C@@H](Cc2ccccc2)NC(=O)[C@H](CCN)NC(=O)[C@@H](NC(=O)[C@H](CN)NC(=O)[C@@H](NC(=O)C[C@H](CN)C2CCCCC2)[C@@H](C)O)CCNC(=O)[C@H]([C@@H](C)O)NC(=O)[C@H](CCN)NC(=O)[C@H](CCN)NC1=O	0.06 mg/L (≈ 0.0537 µM)	16 mg/L (≈ 14.3 µM)	0.125 mg/L (≈ 0.112 µM)	0.06 mg/L (≈ 0.0537 µM)	8 mg/L (≈ 7.17 µM)	0.25 mg/L (≈ 0.224 µM)	> 64 mg/L	6.9	4 mg/L (≈ 3.58 µM)
CC(C)C[C@@H]1NC(=O)[C@@H](CC2CCCCC2)NC(=O)[C@H](CCN)NC(=O)[C@@H](NC(=O)[C@H](CN)NC(=O)[C@@H](NC(=O)C[C@H](CN)C2CCCCC2)[C@@H](C)O)CCNC(=O)[C@H]([C@@H](C)O)NC(=O)[C@H](CCN)NC(=O)[C@H](CCN)NC1=O	0.5 mg/L (≈ 0.445 µM)	8 mg/L (≈ 7.13 µM)		0.5 mg/L (≈ 0.445 µM)	2 mg/L (≈ 1.78 µM)	0.125 mg/L (≈ 0.111 µM)	32 mg/L (≈ 28.5 µM)		2 mg/L (≈ 1.78 µM)
CC(C)C[C@@H]1CNC[C@@H](C(=O)N[C@H](C(=O)N[C@@H](CN)C(=O)N[C@H]2CCNC(=O)[C@H]([C@@H](C)O)NC(=O)[C@H](CCN)NC(=O)[C@H](CCN)NC(=O)[C@H](CC(C)C)NC(=O)[C@@H](Cc3ccc(-c4ccccc4)cc3)NC(=O)[C@H](CCN)NC2=O)[C@@H](C)O)C1	0.25 mg/L (≈ 0.21 µM)	2 mg/L (≈ 1.68 µM)	0.25 mg/L (≈ 0.21 µM)	0.5 mg/L (≈ 0.419 µM)	1 mg/L (≈ 0.839 µM)	0.25 mg/L (≈ 0.21 µM)	0.5 mg/L (≈ 0.419 µM)	1.2	0.5 mg/L (≈ 0.419 µM)
CC(C)C[C@@H]1NC(=O)[C@@H](Cc2ccccc2)NC(=O)[C@H](CCN)NC(=O)[C@@H](NC(=O)[C@H](CN)NC(=O)[C@@H](NC(=O)[C@@H]2CNCCN2CC(C)C)[C@@H](C)O)CCNC(=O)[C@H]([C@@H](C)O)NC(=O)[C@H](CCN)NC(=O)[C@H](CCN)NC1=O	0.25 mg/L (≈ 0.224 µM)	32 mg/L (≈ 28.6 µM)	0.25 mg/L (≈ 0.224 µM)	0.5 mg/L (≈ 0.447 µM)	32 mg/L (≈ 28.6 µM)	0.5 mg/L (≈ 0.447 µM)	> 64 mg/L	16.6	16 mg/L (≈ 14.3 µM)
